Assay results published in article PMC8897028 (Acta Pharmaceutica Sinica. B, 2021).

Columns and labels:
hTRPV3 [1] = biological target: T1, hTRPV3 (Homo sapiens, UniProt Q8NET8); test: whole-cell patch-clamp of hTRPV3 currents expressed in HEK293 cells; format: cell-based; settings: for inhibition of hTRPV3 channel current activated by 2-APB: compound 50 μmol/L, agonist 2-APB 50 μmol/L, n = 5; for Hill coefficient: inhibition of hTRPV3 currents evoked by 2-APB 50 μmol/L
T1 sequence (Q8NET8 1-790): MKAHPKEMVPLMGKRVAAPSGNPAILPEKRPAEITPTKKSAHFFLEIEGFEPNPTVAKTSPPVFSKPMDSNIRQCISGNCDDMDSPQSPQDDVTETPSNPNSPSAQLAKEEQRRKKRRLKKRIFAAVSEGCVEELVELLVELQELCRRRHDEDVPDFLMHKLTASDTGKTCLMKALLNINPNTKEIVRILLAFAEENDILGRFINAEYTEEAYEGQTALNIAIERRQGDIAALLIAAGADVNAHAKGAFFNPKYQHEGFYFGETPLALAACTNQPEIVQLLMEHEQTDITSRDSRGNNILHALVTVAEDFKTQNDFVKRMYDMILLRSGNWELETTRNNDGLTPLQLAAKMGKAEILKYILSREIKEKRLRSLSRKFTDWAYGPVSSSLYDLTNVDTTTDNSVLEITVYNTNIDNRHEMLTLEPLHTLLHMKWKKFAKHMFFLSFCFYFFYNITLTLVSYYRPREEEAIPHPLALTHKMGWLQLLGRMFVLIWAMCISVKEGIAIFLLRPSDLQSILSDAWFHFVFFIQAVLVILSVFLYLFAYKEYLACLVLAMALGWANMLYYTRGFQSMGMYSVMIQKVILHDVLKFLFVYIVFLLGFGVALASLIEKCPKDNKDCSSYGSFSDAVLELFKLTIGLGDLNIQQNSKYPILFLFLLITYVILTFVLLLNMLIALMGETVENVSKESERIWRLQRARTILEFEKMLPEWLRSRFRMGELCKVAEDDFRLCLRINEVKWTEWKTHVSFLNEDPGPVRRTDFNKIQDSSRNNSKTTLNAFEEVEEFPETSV
Summary of the method: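 Whole-cell currents were recorded from hTRPV3-transfected HEK293 cells (EGFP-identified, 18 h post-transfection) at 22–24 °C. Cells were held at 0 mV and ramped from −100 to +100 mV over 500 ms every 2 s. Currents were activated by 50 μmol/L 2-APB; test compound was added at 50 μmol/L or at 0.01–100 μmol/L. Outward current at +80 mV was fitted to a Hill equation for IC50; n = 5–8.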

hTRPV3 [2] = biological target: T1, hTRPV3; test: inside-out single-channel recordings of HEK293 cells overexpressing hTRPV3; format: biochemical; settings: for channel open probability: compound 100 μmol/L in the presence of carvacrol 300 μmol/L, from 26.9 ± 5.5%, +80 mV, n = 4; for effect on ion permeation or single-channel conductance: single-channel level
Summary of the method: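 Inside-out patches from EGFP-identified HEK293 cells, 18 h after hTRPV3 transfection, used 6–10 MΩ pipettes. Patches were held at 0 mV, then stepped to +80 mV. Currents were sampled at 10 kHz, filtered at 2.9 kHz, at 22–24 °C. All-points histograms were Gaussian-fitted for conductance and mean open probability; n = 4.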

mTRPV3 H426A = biological target: T2, mTRPV3 H426A (Mus musculus, UniProt Q8K424, H426A); test: whole-cell patch-clamp of mTRPV3 H426A mutant in HEK293 cells; format: cell-based; settings: compound 100 µmol/L; carvacrol 300 μmol/L
T2 sequence (Q8K424 1-791 H426A): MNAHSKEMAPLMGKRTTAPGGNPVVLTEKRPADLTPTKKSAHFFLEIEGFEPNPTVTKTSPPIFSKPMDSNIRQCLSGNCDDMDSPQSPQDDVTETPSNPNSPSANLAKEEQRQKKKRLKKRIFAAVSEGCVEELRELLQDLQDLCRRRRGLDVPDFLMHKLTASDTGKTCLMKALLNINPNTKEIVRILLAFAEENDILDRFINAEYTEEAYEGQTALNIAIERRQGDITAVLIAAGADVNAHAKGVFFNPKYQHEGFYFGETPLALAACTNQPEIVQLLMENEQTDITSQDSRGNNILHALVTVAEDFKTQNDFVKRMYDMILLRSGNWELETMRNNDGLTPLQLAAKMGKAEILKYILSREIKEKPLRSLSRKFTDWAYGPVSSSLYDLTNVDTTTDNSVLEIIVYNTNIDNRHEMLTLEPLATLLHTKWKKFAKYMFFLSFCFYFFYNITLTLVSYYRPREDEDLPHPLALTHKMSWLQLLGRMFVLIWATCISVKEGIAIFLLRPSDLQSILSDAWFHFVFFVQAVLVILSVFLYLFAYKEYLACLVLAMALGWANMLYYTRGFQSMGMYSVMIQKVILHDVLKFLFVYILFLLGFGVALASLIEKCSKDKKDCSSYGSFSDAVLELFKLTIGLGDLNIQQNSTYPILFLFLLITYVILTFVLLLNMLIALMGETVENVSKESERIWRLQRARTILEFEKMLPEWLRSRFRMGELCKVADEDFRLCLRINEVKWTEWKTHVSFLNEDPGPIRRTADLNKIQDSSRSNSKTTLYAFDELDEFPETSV
Summary of the method: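 The sequence-confirmed site-directed mTRPV3 mutant was transiently expressed in HEK293 cells, and EGFP-positive cells were recorded whole-cell 18 h post-transfection. Cells were held at 0 mV with 500-ms ramps from −100 to +100 mV every 2 s, at 22–24 °C. Compounds were diluted in perfusion solution.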

[3] = test system: HEK293 cells expressing hTRPV3; test: cell death assay; format: cell-based, human; settings: 12 h, n = 4
Summary of the method: (§1)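 HEK293 cells 12 h after hTRPV3 transfection, or HaCaT cells, were seeded in six-well plates, randomly split into 6 groups, and treated 12 h in culture medium. Cells were detached with 0.25% trypsin (HEK293 1 min; HaCaT 7 min), centrifuged, and stained 30 min in PBS with Hoechst and PI. Five random fields per group were imaged. Death ratio = PI-labelled over Hoechst-labelled nuclei, averaged over five images; n = 4.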

HaCaT cells [4] = test: cell proliferation MTT assay, HaCaT cells; format: cell-based, human; settings: IAB at 10 and 100 μmol/L with carvacrol 300 μmol/L, 24 h
Summary of the method: (§2)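 hTRPV3-transfected HEK293 or HaCaT cells were plated at 5 × 10^3 per well for 24 h, then exposed 24 h to TRPV3 activator and/or inhibitor in culture medium. MTT (5 mg/mL solution) was added for 4 h. Medium was removed, formazan dissolved in DMSO, and absorbance read at 490 nm.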

[5] = test system: HEK293 cells expressing hTRPV3; test: cell proliferation MTT assay, HEK293 cells transfected with hTRPV3; format: cell-based, human; settings: IAB at 10 and 100 μmol/L with carvacrol 300 μmol/L, 24 h
Summary of the method: as §2

HaCaT cells [6] = test: cell death assay; format: cell-based, human; settings: IAB added with carvacrol 300 μmol/L; 12 h
Summary of the method: as §1

SMILES | inhibition of hTRPV3 channel current activated by 2-APB (hTRPV3 [1]) | Hill coefficient (hTRPV3 [1]) | channel open probability (hTRPV3 [2]) | effect on ion permeation or single-channel conductance (hTRPV3 [2]) | inhibition of carvacrol-mediated H426A mutant currents (mTRPV3 H426A) | better potency of IAB versus IAA (hTRPV3 [1]; from hTRPV3 IC50 values) | cell death ratio ([3]; IAB 10 μmol/L with carvacrol 300 μmol/L) | cell death ratio ([3]; IAB 100 μmol/L with carvacrol 300 μmol/L) | reversal of overactive TRPV3-induced inhibition of cell proliferation (HaCaT cells [4]) | reversal of overactive TRPV3-induced inhibition of cell proliferation [5] | HaCaT cell death (HaCaT cells [6])
O=C(/C=C/c1ccc(O)c(O)c1)O[C@@H]1C[C@](O)(C(=O)O)C[C@@H](OC(=O)/C=C/c2ccc(O)c(O)c2)[C@H]1O [IAA, isochlorogenic acid A] | about 80.8 ± 2.1% | 0.50 | 3.7 ± 1.2% | no effect | markedly inhibited |  |  |  |  |  | 
O=C(/C=C/c1ccc(O)c(O)c1)O[C@@H]1[C@H](O)C[C@@](O)(C(=O)O)C[C@H]1OC(=O)/C=C/c1ccc(O)c(O)c1 [IAB, isochlorogenic acid B] | ~86.4 ± 3.3% | 0.53 | 3.2 ± 1.1% | no effect | markedly inhibited | 3 fold | 11.7 ± 0.9% | 9.9 ± 1.2% | significantly reversed | significantly reversed | dose-dependent reduction of HaCaT cell death
